Test results reported in PMC3061052 (Nucleic Acids Research, 2010).
Substitutions are numbered along the chain they refer to. Entries after “also recorded” stand apart in the source; their conditions may differ.

Legend:
NpmA D55A = biological target: T1, NpmA D55A (Escherichia coli, UniProt A8C927, D55A); assay: ITC titration of NpmA D55A variant with cofactor; format: binding; conditions: 20°C
T1 sequence (A8C927 1-219 D55A): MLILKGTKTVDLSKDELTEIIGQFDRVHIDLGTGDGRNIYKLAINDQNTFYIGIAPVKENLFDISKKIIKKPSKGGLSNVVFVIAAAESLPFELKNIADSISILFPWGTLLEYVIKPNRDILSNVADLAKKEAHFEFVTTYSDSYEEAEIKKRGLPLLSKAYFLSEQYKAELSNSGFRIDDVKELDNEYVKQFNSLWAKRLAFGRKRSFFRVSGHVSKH

NpmA D30A = biological target: T2, NpmA D30A (Escherichia coli, UniProt A8C927, D30A); assay: ITC titration of NpmA D30A variant with cofactor; format: binding; conditions: 20°C
T2 sequence (A8C927 1-219 D30A): T1 sequence (A8C927 1-219 D55A) with D30A, A55D

NpmA S195A = biological target: T3, NpmA S195A (Escherichia coli, UniProt A8C927, S195A); assay: ITC titration of NpmA S195A variant with cofactor; format: binding; conditions: 20°C
T3 sequence (A8C927 1-219 S195A): T1 sequence (A8C927 1-219 D55A) with A55D, S195A

NpmA (wild-type) = biological target: T4, NpmA (wild-type) (Escherichia coli, UniProt A8C927); assay: ITC titration of wild-type NpmA with cofactor; format: binding
T4 sequence (A8C927 1-219): T1 sequence (A8C927 1-219 D55A) with A55D

NpmA E88A = biological target: T5, NpmA E88A (Escherichia coli, UniProt A8C927, E88A); assay: ITC titration of NpmA E88A variant with cofactor; format: binding; conditions: 20°C
T5 sequence (A8C927 1-219 E88A): T1 sequence (A8C927 1-219 D55A) with A55D, E88A

[1] = system: E. coli BL21(DE3)pLysS cells carrying recombinant pET-25b(+) vector with different npmA variants; assay: Kanamycin MIC dilution assay in cells carrying npmA variants; format: cell-based, Escherichia coli
In short: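 BL21(DE3)pLysS cells with pET-25b(+) npmA variants were grown overnight, diluted 100-fold in LB with ampicillin (100 mg/l) and chloramphenicol (34 mg/l), and grown to OD600 1. Cells were inoculated into the same medium with kanamycin at 0.5–1024 mg/l in twofold steps and incubated 18 h at 37°C. MIC was the lowest kanamycin concentration preventing visible growth.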

C[S+](CC[C@H](N)C(=O)[O-])C[C@H]1O[C@@H](n2cnc3c(N)ncnc32)[C@H](O)[C@@H]1O (stereo partly shown) [AdoMet, S-adenosylmethionine]
Kd for AdoMet (NpmA D55A): completely lost their ability to interact; also recorded: No binding | Kd for AdoMet (NpmA D30A): completely lost their ability to interact; also recorded: No binding | Kd for AdoMet (NpmA S195A): complete loss of AdoMet binding; also recorded: No binding | N (ITC single site fit) for AdoMet (NpmA (wild-type)): 1.1 | Kd (NpmA (wild-type); Kd for AdoMet, ITC, 20°C, no 30S subunit): 18 µM | Kd for AdoMet (NpmA E88A): completely lost their ability to interact; also recorded: No binding

Nc1ncnc2c1ncn2[C@@H]1O[C@H](CSCC[C@H](N)C(=O)O)[C@@H](O)[C@H]1O [AdoHcy, S-adenosylhomocysteine]
Kd for AdoHcy (NpmA D55A): completely lost their ability to interact; also recorded: No binding | Kd for AdoHcy (NpmA D30A): completely lost their ability to interact; also recorded: No binding | N (ITC single site fit) for AdoHcy (NpmA (wild-type)): 1.0 | Kd for AdoHcy (NpmA E88A): completely lost their ability to interact; also recorded: No binding

NC[C@H]1O[C@H](O[C@H]2[C@H](O)[C@@H](O[C@H]3O[C@H](CO)[C@@H](O)[C@H](N)[C@H]3O)[C@H](N)C[C@@H]2N)[C@H](O)[C@@H](O)[C@@H]1O [Kanamycin, kanamycin]
Kanamycin MIC ([1]; Negative control (empty vector), 18 h at 37°C): 4 to 8 mg/L | Kanamycin MIC ([1]; cells expressing NpmA D30A): 8 mg/L | Kanamycin MIC ([1]; cells expressing NpmA D55A): 512 mg/L | kanamycin MIC compared to the wt NpmA ([1]; cells expressing NpmA D55A): 50% | Kanamycin MIC ([1]; cells expressing NpmA E88A): 1024 mg/L | Kanamycin MIC ([1]; cells expressing NpmA F177A): 1024 mg/L | Kanamycin MIC ([1]; cells expressing NpmA K199A): 1024 mg/L | Kanamycin MIC ([1]; cells expressing NpmA P106A): 1024 mg/L | Kanamycin MIC ([1]; cells expressing NpmA R200A): 1024 mg/L | Kanamycin MIC ([1]; cells expressing NpmA R205A): 1024 mg/L | Kanamycin MIC ([1]; cells expressing NpmA S195A): 1024 mg/L | Kanamycin MIC ([1]; cells expressing NpmA T109A): 1024 mg/L | Kanamycin MIC ([1]; cells expressing NpmA W107A): 8 mg/L | Kanamycin MIC ([1]; cells expressing NpmA W197A): 8 mg/L | Kanamycin MIC ([1]; cells expressing NpmA-wt): 1024 mg/L
